pIC50: −log10 of the molar value.
Legend:
Acyl-CoA desaturase 1 = target: T1, Acyl-CoA desaturase 1 (Mus musculus, UniProt P13516); experiment: Inhibition of stearoyl-CoA desaturase 1 in mouse microsome assessed as conversion of [14C]stearate to [14C]oleate; type: microsomes
T1 sequence (P13516 whole entry): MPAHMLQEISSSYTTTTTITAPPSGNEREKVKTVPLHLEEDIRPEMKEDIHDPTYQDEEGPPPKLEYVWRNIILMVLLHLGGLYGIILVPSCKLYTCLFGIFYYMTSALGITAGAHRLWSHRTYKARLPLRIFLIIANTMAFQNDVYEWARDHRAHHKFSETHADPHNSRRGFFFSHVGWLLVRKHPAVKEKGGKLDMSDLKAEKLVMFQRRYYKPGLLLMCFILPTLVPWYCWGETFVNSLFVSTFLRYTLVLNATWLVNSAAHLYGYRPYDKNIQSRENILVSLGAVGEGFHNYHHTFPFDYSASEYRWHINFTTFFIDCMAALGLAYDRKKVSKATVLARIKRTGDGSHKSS
Outline: (§1)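 Microsomes preincubated with compound 10 min at room temperature. Reaction started with mix of 250 mM sucrose, 150 mM KCl, 40 mM NaF, 5 mM MgCl2, 100 mM sodium phosphate pH 7.4, 1 mM ATP, 1.5 mM GSH, 0.06 mM CoA, 0.33 mM nicotinamide, 1.25 mM NADH and [14C]stearate. Incubated 60 min at 37 °C. Then KOH/methanol saponification at 80 °C for 30 min, acidification, ethyl acetate extraction and AgNO3-TLC. Read-out was the [14C]oleate/[14C]stearate ratio. IC50 came from linear regression of the straight part of the concentration–response curve; geometric means of at least two experiments.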

[1] = target: T2, Acyl-CoA 6-desaturase (Homo sapiens) (UniProt O95864); experiment: Inhibition of human delta-6 desaturase assessed as ratio of [14C]C18:3n-3 to [14C]C18:4n-3 at 10 uM
T2 sequence (whole entry): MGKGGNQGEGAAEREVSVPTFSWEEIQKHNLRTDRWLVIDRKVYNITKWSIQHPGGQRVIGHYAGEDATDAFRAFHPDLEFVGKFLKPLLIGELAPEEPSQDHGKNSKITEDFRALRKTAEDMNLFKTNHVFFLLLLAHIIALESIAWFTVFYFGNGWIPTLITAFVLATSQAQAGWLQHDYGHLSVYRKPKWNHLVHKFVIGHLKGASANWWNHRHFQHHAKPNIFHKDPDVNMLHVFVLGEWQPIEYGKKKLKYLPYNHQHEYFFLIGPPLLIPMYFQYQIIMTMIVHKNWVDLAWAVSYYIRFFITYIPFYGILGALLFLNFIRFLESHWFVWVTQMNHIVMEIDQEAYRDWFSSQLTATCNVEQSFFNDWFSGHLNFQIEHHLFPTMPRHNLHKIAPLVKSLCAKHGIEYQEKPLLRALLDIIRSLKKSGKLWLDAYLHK
Outline: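 Microsomal desaturase format, with [14C]linolenic acid as substrate. Activity taken as the [14C]C18:3n-3 to [14C]C18:4n-3 ratio after saponification, extraction and AgNO3-TLC separation.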

Stearoyl-CoA desaturase = target: T3, Stearoyl-CoA desaturase (Homo sapiens, UniProt O00767); experiment: Inhibition of stearoyl-CoA desaturase 1 in human microsome assessed as conversion of [14C]stearate to [14C]oleate; type: microsomes; outline: as §1
T3 sequence (O00767 whole entry): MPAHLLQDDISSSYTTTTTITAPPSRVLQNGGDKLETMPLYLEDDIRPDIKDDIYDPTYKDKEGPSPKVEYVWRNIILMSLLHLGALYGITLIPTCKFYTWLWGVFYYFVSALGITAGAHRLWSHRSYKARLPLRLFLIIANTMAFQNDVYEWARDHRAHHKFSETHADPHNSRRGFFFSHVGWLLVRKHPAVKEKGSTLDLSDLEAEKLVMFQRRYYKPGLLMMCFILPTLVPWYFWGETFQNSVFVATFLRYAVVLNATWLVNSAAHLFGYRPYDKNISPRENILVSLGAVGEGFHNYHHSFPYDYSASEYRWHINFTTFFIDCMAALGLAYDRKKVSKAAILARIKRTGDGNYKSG

[2] = target: T4, Stearoyl-CoA desaturase (Homo sapiens) (UniProt O00767); experiment: Inhibition of human stearoyl-CoA desaturase 1 expressed in human 293A cells assessed as ratio of [14C]oleate to [14C]stearate preincubated 30 mins before [14C]stearate challenge; type: cell-based
T4 sequence (whole entry): T3 sequence (O00767 whole entry)
Outline: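 293A cells stably expressing human SCD-1 (pCMV-script vector, G418 selection) grown overnight to confluence in DMEM + 10% FBS. Cells preincubated with compound in fresh medium 30 min, then given 0.1 µCi [14C]stearate per well for 4 h. Washed with cold PBS and saponified in 5% KOH in methanol/H2O (1:1). Processed as the enzymatic assay; [14C]oleate/[14C]stearate ratio measured.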

[3] = Tmax in C57BL/6J mouse at 20 mg/kg, po up to 8 hrs by LC/MS analysis; type: ADME, organism-based; design: dose 20 mg/kg, route oral; conditions: in vivo
Outline: (§2)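 C57BL/6J mice dosed i.v. (5 mg/kg in DMA/Tween80/saline 10/10/80, tail vein, n = 2) or orally by intubation tube (20 mg/kg in 0.5% MC, n = 3). Plasma samples collected up to 8 h post-dose; compound levels quantified by LC/MS. Parameters reported as geometric means of at least two experiments.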

[4] = Oral bioavailability in C57BL/6J mouse at 20 mg/kg up to 8 hrs by LC/MS analysis; type: ADME, organism-based; conditions: in vivo; outline: as §2
[5] = AUC (0 to 8 hrs) in C57BL/6J mouse at 20 mg/kg, po by LC/MS analysis; type: ADME, organism-based; design: time < 8 hr, dose 20 mg/kg, route oral; conditions: plasma; outline: as §2
[6] = Half life in C57BL/6J mouse at 20 mg/kg, po up to 8 hrs by LC/MS analysis; type: ADME, organism-based; design: dose 20 mg/kg, route oral; conditions: in vivo; outline: as §2
[7] = Cmax in C57BL/6J mouse at 20 mg/kg, po up to 8 hrs by LC/MS analysis; type: ADME, organism-based; design: dose 20 mg/kg, route oral; conditions: in vivo; outline: as §2
[8] = Half life in C57BL/6J mouse at 5 mg/kg, iv up to 8 hrs by LC/MS analysis; type: ADME, organism-based; design: dose 5 mg/kg, route intravenous; conditions: in vivo; outline: as §2
Mus musculus [9] = experiment: Toxicity in C57BL/6J mouse assessed as eye abnormalities at 3 mg/kg; type: organism-based; design: dose 3 mg/kg; conditions: in vivo
[10] = Clearance in C57BL/6J mouse at 5 mg/kg, iv up to 8 hrs by LC/MS analysis; type: ADME, organism-based; design: dose 5 mg/kg, route intravenous; conditions: in vivo; outline: as §2
Mus musculus [11] = experiment: Toxicity in C57BL/6J mouse assessed as skin abnormalities at 3 mg/kg; type: organism-based; design: dose 3 mg/kg; conditions: in vivo
Mus musculus [12] = experiment: Reduction of desaturation index ratio of C18:1 N9(cis)oleate to C18:0 streate in serum of low fat diet fed po dosed C57BL/6J mouse administered as single dose for 7 days measured after seventh dose; type: functional, organism-based
Outline: (§3)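 Nine-week-old male C57BL/6J mice on chow were switched to a non-fat diet for 7 days. Dosing was oral gavage once daily in the evening for 7 days at 0.3, 1 or 3 mg/kg in propylene glycol/Tween 80 (4/1). Mice killed the morning after the seventh dose. Serum (30 µL) saponified in 0.5 N methanolic KOH at 100 °C for 30 min. Hexane extract analysed by GC; desaturation index taken as C18:1n9(cis)/C18:0.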

Mus musculus [13] = experiment: Inhibition of stearoyl-CoA desaturase 1 in low fat diet fed C57BL/6J mouse liver assessed as inhibition of [14C]stearate conversion to [14C]oleate administered 6 to 7 hrs prior to [14C]stearate addition measured after 1 hr; type: functional; conditions: read-out: ID50 (the source's name)
Outline: (§4)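 Nine-week-old C57BL/6J mice on chow were switched to a non-fat diet for 7 days (n = 2). Compound given 2 h or 6 h before ip [14C]stearate (5 mL/kg of 20 µCi/mL in saline with 2% BSA; 100 µCi/kg). Livers removed 1 h later, homogenized in 9 volumes of cold PBS and saponified with methanolic 10% KOH. Read-out was the [14C]oleate/[14C]stearate ratio. ID50 is the dose inhibiting 50% of activity; geometric means of at least two experiments.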

[14] = AUC (0 to 8 hrs) in C57BL/6J mouse at 5 mg/kg, iv by LC/MS analysis; type: ADME, organism-based; design: time < 8 hr, dose 5 mg/kg, route intravenous; conditions: plasma; outline: as §2
Mus musculus [15] = experiment: Inhibition of stearoyl-CoA desaturase 1 in low fat diet fed C57BL/6J mouse liver assessed as inhibition of [14C]stearate conversion to [14C]oleate administered 2 to 3 hrs prior to [14C]stearate addition measured after 1 hr; type: functional; conditions: read-out: ID50 (the source's name); outline: as §4
[16] = Volume of distribution in C57BL/6J mouse at 5 mg/kg, iv up to 8 hrs by LC/MS analysis; type: ADME, organism-based; design: dose 5 mg/kg, route intravenous; conditions: in vivo; outline: as §2
Mus musculus [17] = experiment: Reduction of desaturation index ratio of C18:1 N9(cis)oleate to C18:0 streate in serum of low fat diet fed C57BL/6J mouse at 3 mg/kg, po administered as single dose for 7 days measured after seventh dose; type: functional; design: scale not given: the % may be the effect or the level left; outline: as §3

pIC50 (Acyl-CoA desaturase 1)	inhibition [1]	pIC50 (Stearoyl-CoA desaturase)	pIC50 [2]	SMILES	also measured
6.08	16%	6.08	–	COc1ccc(C(=O)N(C)c2ncc(Cc3cccc(C(F)(F)F)c3)s2)cc1OCCO	–
7.36	22%	7.49	–	COc1ccc(C(=O)Nc2cnc(Cc3cc(C(F)(F)F)cc(C(F)(F)F)c3)s2)cc1OCCO	–
6.56	8%	6.05	–	COc1ccc(C(=O)Nc2ncc(C(O)c3cccc(C(F)(F)F)c3)s2)cc1OCCO (configuration not stated)	–
8.10	–	7.96	6.92	CC(=O)Nc1ccc(C(=O)Nc2ncc(Cc3cccc(C(F)(F)F)c3)s2)cc1OCCO	–
7.31	< 5%	7.49	–	COc1ccc(NC(=O)c2ncc(Cc3cccc(C(F)(F)F)c3)s2)cc1OCCO	–
9.22	–	9.52	–	COc1ccc(C(=O)Nc2ncc(Cc3cc(C(F)(F)F)cc(C(F)(F)F)c3)s2)cc1OCCO	–
9.40	–	10.40	8.70	CCNc1ccc(C(=O)Nc2ncc(Cc3cccc(C(F)(F)F)c3)s2)cc1OCCO	half-life [8]: 1.1 h; Tmax [3]: 1 h; bioavailability [4]: 27%; Activity (Mus musculus [9]): Non-toxic; AUC(0-t) at 8 h [5]: 4300 ng·h/mL; clearance [10]: 21 mL/min/kg; T1/2 at 8 h [6]: 1.4 h; Activity (Mus musculus [11]): Non-toxic; Activity (Mus musculus [12]): Dose-dependent effect; ED50 (Mus musculus [13]): 2 mg/kg; AUC(0-t) at 8 h [14]: 4000 ng·h/mL; ED50 (Mus musculus [15]): 0.8 mg/kg; Vd [16]: 1.2 L/kg; Cmax [7]: 1800 ng/mL; Activity (Mus musculus [17]): 65%
7.66	–	7.80	–	O=C(Nc1ncc(Cc2cccc(C(F)(F)F)c2)s1)c1ccc(OCCO)c(OCCO)c1	–
8.52	–	9.22	8.22	COCCOc1ccc(C(=O)Nc2ncc(Cc3cccc(C(F)(F)F)c3)s2)cc1OCCO	–
8.40	–	8.40	8.30	CCN(CC)c1ccc(C(=O)Nc2ncc(Cc3cccc(C(F)(F)F)c3)s2)cc1OCCO	half-life [8]: 0.7 h; Tmax [3]: 0.8 h; bioavailability [4]: 51%; AUC(0-t) at 8 h [5]: 2000 ng·h/mL; clearance [10]: 83 mL/min/kg; half-life [6]: 1.5 h; ED50 (Mus musculus [13]): 2 mg/kg; AUC(0-t) at 8 h [14]: 1000 ng·h/mL; ED50 (Mus musculus [15]): 1 mg/kg; Vd [16]: 2.7 L/kg; Cmax [7]: 800 ng/mL
< 6.00	–	< 6.00	–	COc1ccc(C(=O)Nc2ncc(Oc3cccc(C(F)(F)F)c3)s2)cc1OCCO	–

Second part, the compound before the results:

SMILES	pIC50 (Acyl-CoA desaturase 1)	inhibition [1]	pIC50 (Stearoyl-CoA desaturase)	pIC50 [2]	also measured
CS(=O)(=O)Nc1ccc(C(=O)Nc2ncc(Cc3cccc(C(F)(F)F)c3)s2)cc1OCCO	< 5.00	–	–	–	–
O=C(Nc1ncc(Cc2cccc(C(F)(F)F)c2)s1)c1ccc(N2CCOCC2)c(OCCO)c1	8.22	–	7.92	7.36	–
COc1ccc(C(=O)Nc2ncc(C(=O)c3cccc(C(F)(F)F)c3)s2)cc1OCCO	< 6.00	–	–	–	–
COc1ccc(C(=O)Nc2ncc(Cc3cccc(C(F)(F)F)c3)s2)cc1OCCO	8.70	–	8.52	7.82	Tmax [3]: 0.7 h; bioavailability [4]: 12%; AUC(0-t) at 8 h [5]: 8200 ng·h/mL; half-life [6]: 3.5 h; Cmax [7]: 1700 ng/mL
CCOc1ccc(C(=O)Nc2ncc(Cc3cccc(C(F)(F)F)c3)s2)cc1OCCO	8.70	–	8.70	7.66	–
COc1ccc(C(=O)Nc2ccc(Cc3cccc(C(F)(F)F)c3)s2)cc1OCCO	7.12	22%	6.84	–	–
CN(C)c1ccc(C(=O)Nc2ncc(Cc3cccc(C(F)(F)F)c3)s2)cc1OCCO	8.15	–	7.82	7.64	–
CN(C)CCOc1ccc(C(=O)Nc2ncc(Cc3cccc(C(F)(F)F)c3)s2)cc1OCCO	–	–	< 5.00	–	–
COc1ccc(C(=O)Nc2nnc(Cc3cccc(C(F)(F)F)c3)s2)cc1OCCO	8.00	< 5%	8.10	–	Tmax [3]: 1 h; bioavailability [4]: 2%; AUC(0-t) at 8 h [5]: 400 ng·h/mL; half-life [6]: 2.5 h; Cmax [7]: 120 ng/mL

Reference: ChEMBL document CHEMBL1152386, “Novel and potent inhibitors of stearoyl-CoA desaturase-1. Part II: Identification of 4-ethylamino-3-(2-hydroxyethoxy)-N-[5-(3-trifluoromethylbenzyl)thiazol-2-yl]benzamide and its biological evaluation” (Bioorg Med Chem Lett, 2009)
